Measured values: article PMC4927891 (Journal of Alzheimer's Disease, 2015)
Peptide text beside a SMILES is read from it.

Legend:
Format in all cases: biochemical
[1] = target: GSK3β (Homo sapiens, UniProt P49841); assay: Radiometric protein kinase assay, GSK3β phosphotransferase activity; conditions: for % Activity Change 1 μM: peptide 1 μM, positive = activation; for % Activity Change 10 μM: peptide 10 μM; for % Activity Change 50 μM: peptide 50 μM; for GSK3β phosphotransferase activity activated by % compared to control / % Activity Change 500 μM: peptide 500 μM
Summary of the method: (§1)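 Reaction is started with [γ-33P]ATP (250 μM stock, 0.8 μCi), with peptide at six levels (1–500 μM) or 10% DMSO. Run 30°C, 20 min, then spot onto P81 paper, wash in 1% phosphoric acid and scintillation count. Substrate-free blank is subtracted. Duplicates, repeated twice.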

[2] = target: CDK5/p35 (Homo sapiens, UniProt Q00535); assay: Radiometric protein kinase assay, CDK5/p35 phosphotransferase activity; conditions: for % Activity Change 1 μM: peptide 1 μM; for % Activity Change 1 μM / % Activity Change 10 μM / % Activity Change 50 μM / % Activity Change 100 μM / % Activity Change 250 μM / % Activity Change 500 μM: duplicate; for % Activity Change 10 μM: peptide 10 μM; for % Activity Change 50 μM: peptide 50 μM; for % Activity Change 500 μM: peptide 500 μM
[3] = target: ERK1 (Homo sapiens, UniProt P27361); assay: Radiometric protein kinase assay, ERK1 phosphotransferase activity; conditions: for % Activity Change 1 μM: peptide 1 μM; for % Activity Change 10 μM: peptide 10 μM; for % Activity Change 50 μM: peptide 50 μM; for ERK1 activity inhibited by % compared to control / % Activity Change 500 μM: peptide 500 μM
Summary of the method: as §1

[4] = target: CDK5/p25 (Homo sapiens, UniProt Q00535); assay: Radiometric protein kinase assay, CDK5/p25 phosphotransferase activity; conditions: for % Activity Change 1 μM: peptide 1 μM, negative = inhibition; for % Activity Change 1 μM / % Activity Change 10 μM / % Activity Change 50 μM / % Activity Change 100 μM / % Activity Change 250 μM / % Activity Change 500 μM: vs control without inhibitor, duplicate; for % Activity Change 10 μM: peptide 10 μM; for % Activity Change 50 μM: peptide 50 μM; for % Activity Change 500 μM: peptide 500 μM
Summary of the method: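 GST-tagged CDK5/p25 co-expressed in Sf9 cells via baculovirus, 15 nM final, with calf thymus histone H1 (1 mg/ml final) in MOPS pH 7.2 buffer with MgCl2, EGTA, EDTA, DTT. Reaction started with [γ-33P]ATP (250 μM stock, 0.8 μCi) and run 20 min at 30°C. Products were spotted on P81 paper, washed in 1% phosphoric acid and scintillation-counted. No-substrate blank was subtracted. Peptide tested 1–500 μM against 10% DMSO control, two experiments in duplicate.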

Chain of GSK3β (P49841 whole entry, species assumed): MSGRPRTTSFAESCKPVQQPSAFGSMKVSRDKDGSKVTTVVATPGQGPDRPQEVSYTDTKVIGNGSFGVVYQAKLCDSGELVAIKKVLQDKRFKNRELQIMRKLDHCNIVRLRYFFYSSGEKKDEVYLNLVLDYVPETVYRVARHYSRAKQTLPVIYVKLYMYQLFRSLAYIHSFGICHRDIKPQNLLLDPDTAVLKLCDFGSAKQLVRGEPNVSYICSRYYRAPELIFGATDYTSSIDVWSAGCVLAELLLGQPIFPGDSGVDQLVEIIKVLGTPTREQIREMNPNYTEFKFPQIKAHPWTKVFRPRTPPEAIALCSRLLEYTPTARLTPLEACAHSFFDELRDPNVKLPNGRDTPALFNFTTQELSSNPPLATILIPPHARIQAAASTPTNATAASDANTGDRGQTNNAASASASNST
Chain of ERK1 (P27361 whole entry, species assumed): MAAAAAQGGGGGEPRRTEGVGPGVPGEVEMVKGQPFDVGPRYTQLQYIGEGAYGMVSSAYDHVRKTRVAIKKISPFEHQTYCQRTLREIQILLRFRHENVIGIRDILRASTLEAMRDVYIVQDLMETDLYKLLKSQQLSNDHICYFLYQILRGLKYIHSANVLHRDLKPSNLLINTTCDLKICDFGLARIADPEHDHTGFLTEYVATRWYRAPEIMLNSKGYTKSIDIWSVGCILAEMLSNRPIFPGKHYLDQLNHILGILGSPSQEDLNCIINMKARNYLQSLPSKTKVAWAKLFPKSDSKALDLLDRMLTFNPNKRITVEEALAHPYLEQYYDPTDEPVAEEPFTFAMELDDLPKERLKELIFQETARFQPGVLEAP
Chain of CDK5/p25 (Q00535 whole entry): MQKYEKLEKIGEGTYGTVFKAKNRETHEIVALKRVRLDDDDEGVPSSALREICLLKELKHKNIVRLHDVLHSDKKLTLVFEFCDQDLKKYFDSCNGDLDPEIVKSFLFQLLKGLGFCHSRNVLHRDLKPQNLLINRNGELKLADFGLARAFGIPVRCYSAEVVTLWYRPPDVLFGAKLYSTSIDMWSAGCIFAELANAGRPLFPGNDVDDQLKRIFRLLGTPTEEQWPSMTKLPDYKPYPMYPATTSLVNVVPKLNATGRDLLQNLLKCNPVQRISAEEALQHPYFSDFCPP
Chain of CDK5/p35 (Q00535 whole entry): as above

Compound | % Activity Change 1 μM ([1]; duplicate) | % Activity Change 10 μM ([1]; duplicate) | % Activity Change 50 μM ([1]; duplicate) [%] | GSK3β phosphotransferase activity activated by % compared to control [1] [%] | % Activity Change 500 μM ([1]; duplicate) [%] | IC50 [2] [µM] | % Activity Change 1 μM [2] | % Activity Change 10 μM [2] | % Activity Change 50 μM [2] | % Activity Change 100 μM ([2]; peptide 100 μM) | % Activity Change 250 μM ([2]; peptide 250 μM) | % Activity Change 500 μM [2] | % Activity Change 1 μM ([3]; duplicate) [%] | % Activity Change 10 μM ([3]; duplicate) [%] | % Activity Change 50 μM ([3]; duplicate) | ERK1 activity inhibited by % compared to control [3] [%] | % Activity Change 500 μM ([3]; duplicate) | IC50 [4] [µM] | % Activity Change 1 μM [4] [%] | % Activity Change 10 μM [4] | further results
CC[C@H](C)[C@H](NC(=O)[C@H](CCC(N)=O)NC(=O)[C@@H](NC(=O)[C@H](CCSC)NC(=O)[C@H](CCCCN)NC(=O)[C@H](CO)NC(=O)[C@@H](NC(=O)[C@H](CCSC)NC(=O)[C@H](CC(C)C)NC(=O)[C@H](CC(N)=O)NC(=O)[C@@H](NC(=O)[C@@H](NC(=O)[C@H](CO)NC(=O)[C@H](CC(C)C)NC(=O)[C@H](C)NC(=O)[C@H](CCCNC(=N)N)NC(=O)[C@H](CCC(=O)O)NC(=O)[C@H](Cc1ccc(O)cc1)NC(=O)[C@H](Cc1ccccc1)NC(=O)[C@H](C)NC(=O)[C@H](CC(N)=O)NC(=O)[C@@H](N)CCCCN)[C@@H](C)CC)[C@@H](C)CC)[C@@H](C)O)C(C)C)C(=O)N[C@@H](CC(N)=O)C(=O)N[C@H](C(=O)O)C(C)C [p5-MT] (H-KNAFYERALSIINLMTSKMVQINV-OH) | –1% | 3% | 6 | 40 | 40 | 83 | –3% | –14% | –35% | –57% | –73% | –84% | 1 | 0 | –2% | 54 | –54% | 119 | 2 | –8% | CDK5/p35 phosphotransferase activity inhibited by % compared to control ([2]; peptide 100 μM): 57%; IC50 [3]: 425 µM; % Activity Change 250 μM ([3]; peptide 250 μM, duplicate): –35%; % Activity Change 50 μM [4]: –22%; CDK5/p25 phosphotransferase activity inhibited by % compared to control ([4]; peptide 100 μM): 46%; % Activity Change 100 μM ([4]; peptide 100 μM): –46%; % Activity Change 250 μM ([4]; peptide 250 μM): –73%; % Activity Change 500 μM [4]: –85%
CC[C@H](C)[C@H](NC(=O)[C@H](CCC(N)=O)NC(=O)[C@H](CC(C)C)NC(=O)[C@H](CCSC)NC(=O)[C@H](CCCCN)NC(=O)[C@H](CO)NC(=O)[C@H](CO)NC(=O)[C@H](CCSC)NC(=O)[C@H](CC(C)C)NC(=O)[C@H](CC(N)=O)NC(=O)[C@@H](NC(=O)[C@@H](NC(=O)[C@H](CO)NC(=O)[C@H](CC(C)C)NC(=O)[C@H](CS)NC(=O)[C@H](CCCNC(=N)N)NC(=O)[C@H](CC(=O)O)NC(=O)[C@H](Cc1c[nH]c2ccccc12)NC(=O)[C@H](Cc1ccccc1)NC(=O)[C@H](C)NC(=O)[C@H](CCC(=O)O)NC(=O)[C@@H](N)CCCCN)C(C)C)[C@@H](C)CC)C(=O)N[C@@H](CC(N)=O)C(=O)N[C@@H](C)C(=O)O [p5-WT] (H-KEAFWDRCLSVINLMSSKMLQINA-OH) | –3% | –1% | 0 | 24 | 24 | 217 | 2% | –2% | –10% | –29% | –53% | –76% | 0 | 0 | –3% | 25 | –25% | 169 | 0 | –13% | % Activity Change 100 μM ([1]; peptide 100 μM, duplicate): 8%; CDK5/p35 activity inhibited by % compared to control ([2]; peptide 250 μM): 53%; % Activity Change 100 μM ([3]; peptide 100 μM, duplicate): –6%; % CFC (percent change from control) ([4]; 79-peptide scan, relative to p5-WT peptide (#1), negative = greater inhibition): 0%; % Activity Change 50 μM [4]: –20%; % Activity Change 100 μM ([4]; peptide 100 μM): –41%; CDK5/p25 phosphotransferase activity inhibited by % compared to control ([4]; peptide 250 μM): 59%; % Activity Change 250 μM ([4]; peptide 250 μM): –59%; % Activity Change 500 μM [4]: –72%
